# Bioassay records deposited in PubChem by The Scripps Research Institute Molecular Screening Center.
# Rin1 Abl inh: human Rin1-Abl interaction inhibition. P00519+Q13671. TR-FRET Rin1/Abl binding, biochemical. inhibition, % at 7.35 µM. actives 0.4% (n = 360,000); in the data active = inhibition above about 5%, passing the limit was not always enough
# ASAP1 inh: inhibitors of human ASAP1 ArfGAP activity; ASAP1-stimulated ARF1 GTP hydrolysis, GDP FP detection; AID 624377; Q9ULH1; actives 0.19% (n = 360,000); inhibition, % at 16.5 µM; in the data active = inhibition above about 25%;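 note: 0% = vehicle with enzyme and substrate and 100% = no enzyme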
# GalR3 antag: antagonists of human GalR3; O60755; HEK293 GalR3-CNG cAMP membrane potential fluorescence; galR3 body fused to GalR1 C-terminus; inhibition, % at 3 µM; actives 0.44% (n = 360,000);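 active = inhibition above the screen-wide average plus 3 SD, cut at about 13% in these data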;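 note: forskolin and galanin both at EC90 stimulate the cells; cAMP rise reported by CNG channel membrane potential dye signal; 0% = forskolin plus galanin with DMSO and 100% = forskolin alone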
# ARFGAP1 inhibitor: inhibitors of rat ARFGAP1; Q62848; Arfgap1-stimulated ARF1 GTP hydrolysis, GDP FP detection; inhibition, % at 16.5 µM; actives 0.26% (n = 360,000); AID 651572;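 active = inhibition above a per-plate limit, mean inhibition of low control wells plus 3 SD, cut at about 25% in these data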;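 note: 0% = DMSO wells with enzyme and 100% = wells lacking Arfgap1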
#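 Replicates: Single well per compound | Assay system: Truncated rat Arfgap1 GAP domain | Control set: No-Arfgap1 wells (100%) versus DMSO full-reaction wells (0%) | Times: Enzyme reaction 120 min at 25 °C after 20 min preincubation | Reagent: Human ARF1(Δ1-17)-GTP substrate | Measured by: Tracer-displacement fluorescence polarization with EDTA stop, 620/688 nm | Measure: Percent inhibition of Arfgap1-stimulated GTP hydrolysis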
# Rin1-Abl confirm: confirmation of inhibitors of human Rin1-Abl interaction | shares compounds with Rin1 Abl inh | actives 49% (n = 1,300) | AID 602124 | TR-FRET Rin1-Abl binding, purified proteins | inhibition, % at 7.35 µM
# GFP quencher: quenches GFP fluorescence, counter-screen for Rin1-Abl inhibitors | inhibition, % at 6.75 µM | actives 8.5% (n = 1,300) | inhibitors/quenchers counterscreen | shares compounds with Rin1 Abl inh;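 note: ABL1-eGFP fusion protein alone without its partner RIN1-SBP; 0% = protein with vehicle and 100% = wells lacking protein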
# GFP quench DR: quenches GFP in dose response, Rin1-Abl counter-screen. shares compounds with Rin1 Abl inh. GFP fluorescence interference/quenching counterscreen. IC50, µM. 230 tested, under 10 active. AID 602182; call rule not given here;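 note: ABL1-eGFP fusion protein alone without its RIN1 binding partner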
# Numbers without * were called inactive; . = no result shown; ! = a repeat was not active. This is a sample that favours compounds with a hit; in the whole collection about 1.2% have one here. Cut-off read from the data, not from the text of the source, unless noted: active = inhibition above about 6.5%; inactive = the rest.
SMILES,Rin1 Abl inh,ASAP1 inh,GalR3 antag,ARFGAP1 inhibitor,Rin1-Abl confirm,GFP quencher,others
O=C(CSc1nc(=O)n2ccccc2n1)N1CCC(Cc2ccccc2)CC1,0,-6,-4,14,.,.,
O=C1NCC(O)=C1C=NC12CC3CC(CC(C3)C1)C2,31*,0,-1,-13,23*,0,GFP quench DR=>68
O=C(c1ccccc1)N1N=C(c2ccccc2)CC1(O)C(F)(F)F (stereo not given),7,7,7,8,.,.,
Cc1c(F)cccc1NS(=O)(=O)c1ccc2c(c1)c(=O)n(C)c(=O)n2C,10*,7,2,7,2,-1,
COC(=O)[C@]12C[C@H](CC(=O)NCCCCc3ccccc3)C(=O)N(Cc3ccccc3)C1=C[C@H](C(C)C)O[C@@H]2C1CC1,.,1,-8,-5,.,.,
O=c1cc2c(=O)oc3cc(O)c(O)oc3c2c(O)c1O,56*,-4,-5,7,51*,34*,
COC(=O)[C@]12C[C@H](CC(=O)N3CCN(C(=O)c4ccco4)CC3)C(=O)N(Cc3ccccc3)C1=C[C@H](C1CCCC1)O[C@@H]2C,.,-6,-2,-7,.,.,
Oc1ccc(/C=N/Nc2ccc(Cl)nn2)c(O)c1O,29*,0,2,-1,27*,17*,
Cc1nc2ccccc2n1CC(=O)c1ccc(O)c(O)c1,33*,22,1,-1,21*,6.6*,
COCc1cc(N2CCN(C(=O)OC(C)(C)C)C[C@H]2C)ccc1N1CCN(Cc2ccccc2)[C@H](C)C1,.,-4,-4,-13,.,.,
CC(=O)Nc1ccc(-c2ccnc3c2CC(C(=O)NCc2ccc(N4CCN(C)CC4)cc2)O3)cc1 (stereo not given),14*,18,-6,0,14*,-1,
S=C1NCCOc2ccccc21,.,-6,-6,5,.,.,
CC1(C)OC(=O)C2=C(CC(CCc3ccccc3)OC2c2cccc(C(F)(F)F)c2)O1 (stereo not given),.,-5,-5,-10,.,.,
Nc1ccccc1-c1nc2ccccc2[nH]c1=O,1,3,-14,2,.,.,
COC(=O)C1=C(C)N(Cc2ccc(C(F)(F)F)cc2)C(=NCc2ccccc2C(F)(F)F)NC1c1ccc(C(F)(F)F)cc1 (stereo not given),.,0,0,20,.,.,
CCC(=O)NC(=S)Nc1ccccc1F,0,-11,-1,-4,.,.,
CN1CCc2cccc3c2[C@H]1Cc1ccc(O)c(O)c1-3,16*!,3,-3,6,11*,11*,
COc1ccc(N(C)S(=O)(=O)c2cccc(C(=O)N3CCN(Cc4ccc5c(c4)OCO5)CC3)c2)cc1,-2,-5,-4,6,.,.,
CCCOc1ccc(/C=C/C(=O)N2CCN(C(=O)c3ccco3)CC2)cc1OC,15*,-6,-3,7,17*,-1,GFP quench DR=>68
Cc1cc(C)c(C(=O)NC2CCCc3c2cnn3-c2cccc(C)c2C)o1 (stereo not given),-1,4,-6,-1,.,.,
Cc1ccc(C(C)NC(=O)C23CC4CC(CC(C4)C2)C3)cc1 (stereo not given),6.0*,6,-3,-7,0,-1,
